Results: ChEMBL document CHEMBL4041534, “Treatment of Sepsis Pathogenesis with High Mobility Group Box Protein 1-Regulating Anti-inflammatory Agents” (J Med Chem, 2017)
Changes are numbered by the printed parent chain. ≈ marks a conversion by molar mass, not a printed value. Calls of active or inactive are those of the source. The calls are words filed in the database; no cut-off is given here.

How the values were obtained:
[1] = Cytotoxicity against mouse RAW264.7 cells assessed as cell viability at 10 uM in presence of LPS measured after 24 hrs by WST assay relative to control; format: cell-based; settings: read-out: Activity
Method in brief: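 Raw264.7 cells, seeded 1 day earlier, were washed into serum-free DMEM and given 100 ng/mL LPS plus compound (10 μM) for 24 h. After the supernatant was removed, wells were refilled with 10% FBS DMEM and WST reagent was added for 20 min at 37 °C. Absorbance was read at 450 nm, and viability is relative to vehicle. At least three independent experiments.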

RAW264.7 = experiment: Cytotoxicity against mouse RAW264.7 cells assessed as reduction in cell viability at >10 uM in presence of LPS measured after 24 hrs by WST assay; format: cell-based; settings: raw264.7, 24 h
[2] = target: T1, High mobility group protein B1 (Mus musculus) (UniProt P63158); experiment: Inhibition of HMGB1 translocation from nucleus to cytosol in LPS-stimulated mouse RAW264.7 cells assessed as inhibition of NO release at 10 uM measured after 24 hrs by Griess assay relative to control
T1 sequence (whole entry): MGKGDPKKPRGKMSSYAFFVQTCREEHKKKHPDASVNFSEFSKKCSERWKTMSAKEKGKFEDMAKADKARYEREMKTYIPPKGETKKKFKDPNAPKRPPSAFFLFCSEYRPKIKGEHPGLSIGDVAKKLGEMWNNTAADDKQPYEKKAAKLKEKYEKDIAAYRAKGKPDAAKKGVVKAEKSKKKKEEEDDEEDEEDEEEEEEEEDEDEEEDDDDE
Method in brief: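 Raw264.7 cells, seeded 1 day earlier, were moved to serum-free DMEM and exposed to 100 ng/mL LPS with 10 μM compound for 24 h. Supernatant NO was measured with Griess reagent (sulfanilamide/N-(1-naphthyl)ethylenediamine/phosphoric acid) at room temperature, absorbance 548 nm. Inhibition was set against LPS+DMSO wells, blank-corrected, with four control wells. At least three independent experiments.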

[3] = target: T1, High mobility group protein B1 (Mus musculus); experiment: Inhibition of HMGB1 translocation from nucleus to cytosol in LPS-stimulated mouse RAW264.7 cells assessed as inhibition of TNF-alpha production at 10 uM measured after 4 hrs by ELISA relative to control
Method in brief: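 Raw264.7 cells in serum-free DMEM were treated with 100 ng/mL LPS and 10 μM compound (final). After 4 h, medium was diluted in 1% BSA/PBS and secreted TNF-α was quantified by ELISA against a standard curve of TNF-α protein. Inhibition is relative to control. At least three independent experiments.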

[4] = target: T1, High mobility group protein B1 (Mus musculus); experiment: Inhibition of HMGB1 nuclear translocation in LPS-stimulated mouse RAW264.7 cells at 20 uM pretreated for 1 hr followed by LPS-induction measured after 2 hrs by Hoechst 33342/TRITC staining based immunofluorescence microscopic method
Method in brief: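 Raw264.7 cells on chambered coverglass were pretreated with 20 μM compound for 1 h, then given 500 ng/mL LPS for 2 h. Cells were fixed in 4% paraformaldehyde, permeabilized with methanol at −20 °C, blocked with 2% BSA, and stained with anti-HMGB1 plus TRITC secondary and Hoechst 33342. Imaged by deconvolution fluorescence microscopy. At least three independent experiments.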

[5] = Equilibrium aqueous solubility of the compound by microsol method; format: physicochemical
Method in brief: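 Equilibrium aqueous solubility by the μsol method. Mean ± SD, n = 3.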

Mus musculus [6] = experiment: Anti-inflammatory activity in C57BL/6(B6) mouse model of CLP-induced sepsis assessed as survival rate at 10 mg/kg, ip administered daily for 21 days starting from 1 hr prior to CLP-induction (reference value: 10 %); format: functional
[7] = target: T1, High mobility group protein B1 (Mus musculus); experiment: Inhibition of HMGB1 nuclear translocation in LPS-stimulated mouse RAW264.7 cells assessed as inhibition of IL-6 production at 10 uM pretreated for 1 hr followed by LPS-induction by Western blot analysis
Method in brief: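 Raw264.7 cells were pretreated with 10 μM compound for 1 h, then given 100 ng/mL LPS. IL-6 released into the culture medium was detected by Western blot with ECL chemiluminescence, DMSO as control. At least three independent experiments.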

[8] = target: T2, High mobility group protein B1 (Homo sapiens) (UniProt P09429); experiment: Inhibition of ICM-BP binding to recombinant human HMGB1 assessed as reduction in Cy5-azide incorporation pretreated for 60 mins followed by ICM-BP addition for 20 mins and subsequent UV light irradiation for 5 mins by fluorescence assay
T2 sequence (whole entry): T1 sequence (whole entry) with D189E, E202D
Method in brief: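 Purified HMGB1 (1 μg in water) was pretreated with competitor for 60 min, with DMSO held at 0.8% final. ICM-BP (5 μM) was then added for 20 min, followed by 365 nm UV for 5 min on ice. Cy5-azide was attached by click reaction, then samples were run on 12.5% SDS-PAGE and in-gel fluorescence scanned. Competitor was dosed in a graded series.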

Mus musculus [9] = species on record: Mus musculus; experiment: Inhibition of JNK phosphorylation at Thr183/Tyr185 resdiues in LPS-stimulated mouse RAW264.7 cells at 20 uM pretreated followed by LPS-induction by Western blot analysis
Method in brief: (§1)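 Raw264.7 cells were pretreated with 20 μM compound, then stimulated with 100 ng/mL LPS, with DMSO as control. Lysates in RIPA buffer with protease and phosphatase inhibitors were normalized by BCA and run on SDS-PAGE/Western blot for phospho-p38, JNK and ERK, with GAPDH as loading control. Detection by ECL, and band intensities were quantified. At least three independent experiments.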

Mus musculus [10] = experiment: Anti-inflammatory activity in C57BL/6(B6) mouse model of CLP-induced sepsis assessed as decrease in serum IL-6 level at 10 mg/kg, ip administered daily for 21 days starting from 1 hr prior to CLP-induction by ELISA; format: functional, organism-based
Method in brief: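 Serum IL-6 measured by sandwich ELISA. Blood was taken from CLP-induced C57BL/6 mice 24 h after surgery. Plates coated with anti-IL-6 mAb overnight at 4 °C and blocked with 1% BSA/PBS; serum incubated overnight at 4 °C. Detection used biotinylated anti-IL-6 and streptavidin-HRP, TMB development and absorbance at 450 nm. Run in triplicate, three independent repeats.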

Mus musculus [11] = species on record: Mus musculus; experiment: Inhibition of ERK phosphorylation in LPS-stimulated mouse RAW264.7 cells at 20 uM pretreated followed by LPS-induction by Western blot analysis; method in brief: as §1
[12] = target: MAP kinase p38 (Mus musculus) (UniProt P47811+O08911+Q9WUI1+Q9Z1B7); experiment: Inhibition of MAPK p38 phosphorylation at Thr180/Tyr182 resdiues in LPS-stimulated mouse RAW264.7 cells at 20 uM pretreated followed by LPS-induction by Western blot analysis; method in brief: as §1
[13] = Stability in human liver microsomes assessed as compound remaining preincubated for 5 mins followed by NADPH addition measured after 30 mins LC/MS/MS method; format: ADME, microsome; settings: read-out: Stability
Method in brief: (§2)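 Compounds were incubated with human or mouse liver microsomes in 100 mM potassium phosphate, pH 7.4, at 37 °C for 5 min. NADPH regenerating solution was added, and the reaction was stopped at 30 min with ice-cold acetonitrile containing imipramine internal standard. Percent remaining was measured by LC/MS/MS. Mean ± SD, n = 3.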

[14] = Stability in mouse liver microsomes assessed as compound remaining preincubated for 5 mins followed by NADPH addition measured after 30 mins LC/MS/MS method; format: ADME, microsome; settings: read-out: Stability; method in brief: as §2
Mus musculus [15] = species on record: Mus musculus; experiment: Inhibition of NF-kappaB p65 nuclear translocation in LPS-stimulated mouse RAW264.7 cells at 20 uM pretreated followed by LPS-induction by Hoechst 33342/TRITC staining based immunofluorescence microscopic method
Method in brief: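 NF-κB p65 immunofluorescence in Raw264.7 cells pretreated with 20 μM compound, then stimulated with 500 ng/mL LPS. Fixation was 4% paraformaldehyde, methanol permeabilization at −20 °C, and BSA blocking. Cells were stained with anti-p65 plus TRITC secondary and Hoechst 33342 nuclear stain, then imaged by deconvolution microscopy. At least three independent experiments.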

Row | Structure (SMILES) | inhibition [2] | viability at 24 h, 10 µM [1] [%] | further results
1 | CC1(C)Oc2cc(O)ccc2C2C1=CCn1c(=O)n(-c3ccc(C(C)(C)C)cc3)c(=O)n12 (stereo not given) | 99% | 105 | Activity (RAW264.7): Toxic
2 | CCCN1CCC2(CC1)Oc1cc(O)ccc1C1C2=CCn2c(=O)n(-c3ccccc3)c(=O)n21 (stereo not given) | 47% |  | 
3 | CC1(C)Oc2cc(O)ccc2C2C1=CCn1c(=O)n(C3CCCCC3)c(=O)n12 (stereo not given) | 63% | 117 | 
4 | CC1(C)Oc2cc(O)ccc2C2C1CCn1c(=O)n(-c3ccccc3)c(=O)n12 (stereo not given) | inactive |  | 
5 | CCCCc1ccc(-n2c(=O)n3n(c2=O)C2C(=CC3)C(C)(C)Oc3cc(O)ccc32)cc1 (stereo not given) | 99% | 50 | Activity (RAW264.7): Toxic
6 | CC(=O)c1ccc(-n2c(=O)n3n(c2=O)C2C(=CC3)C(C)(C)Oc3cc(O)ccc32)cc1 (stereo not given) | 93% | 111 | inhibition [4]: Active; solubility thermodynamic [5]: 162 µg/mL (≈ 387 µM); survival at 10 mg/kg (Mus musculus [6]): 74%; inhibition [7]: Active; inhibition [8]: Dose-dependent effect; inhibition (Mus musculus [9]): Active; Activity (Mus musculus [10]): Active; inhibition (Mus musculus [11]): Active; inhibition [12]: Active; remaining at 0.5 h [13]: 30.2%; remaining at 0.5 h [14]: 2.46%; inhibition (Mus musculus [15]): Active; inhibition [3]: 68%
7 | CC(=O)N1CCC2(CC1)Oc1cc(O)ccc1C1C2=CCn2c(=O)n(-c3ccccc3)c(=O)n21 (stereo not given) | 36% |  | 

More lines, main results first:

Row | inhibition [2] | Structure (SMILES) | viability at 24 h, 10 µM [1] [%] | further results
8 | 79% | CC1(C)Oc2cc(F)ccc2C2C1=CCn1c(=O)n(-c3ccccc3)c(=O)n12 (stereo not given) |  | 
9 | 66% | COc1ccccc1-n1c(=O)n2n(c1=O)C1C(=CC2)C(C)(C)Oc2cc(O)ccc21 (stereo not given) | 115 | 
10 | 44% | COc1cc2c(cc1OC)C1C(=CCn3c(=O)n(-c4ccccc4)c(=O)n31)C(C)(C)O2 (stereo not given) |  | 
11 | 87% | CC1(C)Oc2cc(O)ccc2C2C1=CCn1c(=O)n(-c3ccc(F)cc3)c(=O)n12 (stereo not given) | 109 | inhibition [3]: 44%
12 | 44% | COc1ccc2c(c1)OC(C)(C)C1=CCn3c(=O)n(-c4ccccc4)c(=O)n3C12 (stereo not given) |  | 
13 | 83% | CC1(C)Oc2ccccc2C2C1=CCn1c(=O)n(-c3ccccc3)c(=O)n12 (stereo not given) |  | 
